Reference: PubChem BioAssay AID493149 (Broad Institute, 2011)
Several values for one entry are separate records, joined by “and”; a condition that tells them apart may be missing. Equal values may be shown once. Inconclusive results are not listed. Activity calls are given as the source filed them.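 Rule for the calls: active = every repeat run gives a falling-signal curve whose half-maximal concentration stays within the set limit; inconclusive = runs disagree, flat moderate inhibition, or unreliable fit; inactive = flat weak response, opposite effect, or too weak.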

Tested on: not listed separately
Experiment: growth inhibition of resistant C. albicans with fluconazole, dose response, CaCi-8 strain, Alamar Blue, dry powder, set 9 (AID 493149)
Conditions: C. albicans CaCi-8 + fluconazole, Alamar Blue growth, 48 h; at 19.5 µM (top of the series)
Method in brief: (§1)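 Material: Fluconazole-resistant C. albicans strain CaCi-8 | Timing: 48 h compound growth at 37 °C, 2 h RT dye | Medium: Defined RPMI/MOPS medium, glucose, uridine | Signal: Alamar Blue fluorescence, 1:200 final, Ex 544 nm, Em 590 nm | Also added: Fluconazole at 8 µg/mL final, sub-toxic level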

With COC(=O)Cn1nc(-c2cncnc2)c2ccccc21 as the compound, how does the activity change, negative = inhibition read?
The activity change, negative = inhibition was -4.22% (inactive).

Same assay, conditions: C. albicans CaCi-8 + fluconazole, Alamar Blue growth, 48 h; at 26 µM (top of the series)

Which activity change, negative = inhibition does the source give for c1ccc(-c2nn(Cc3ncco3)c3ccccc23)cc1 here?
Its activity change, negative = inhibition is 4.54% (inactive).

Which activity change, negative = inhibition does the source give for COC(=O)Cn1nc(-c2ccccc2)c2ccc(C#N)cc21 here?
Its activity change, negative = inhibition is -13.5% (inactive).

For c1ccc(-c2nn(Cc3nn[nH]n3)c3ccccc23)cc1, which activity change, negative = inhibition is on record?
Its activity change, negative = inhibition is -10.1% (inactive).

For O=C(Cn1nc(-c2ccccc2)c2ccccc21)Oc1ccccc1, which activity change, negative = inhibition is on record?
The activity change, negative = inhibition was -1.98% (inactive).

With COC(=O)CCn1nc(-c2ccccc2)c2ccccc21 as the compound, how does the activity change, negative = inhibition read?
Its activity change, negative = inhibition is -11.6% (inactive).

With COC(=O)Cn1nc(-c2ccc(C(F)(F)F)cc2)c2ccccc21 as the compound, how does the activity change, negative = inhibition read?
Its activity change, negative = inhibition is -7.01% (inactive).

With N#CCn1nc(-c2ccccc2)c2ccccc21 as the compound, how does the activity change, negative = inhibition read?
The activity change, negative = inhibition was -24.1% (inactive).

For CC(C)OC(=O)Cn1nc(-c2ccccc2)c2ccccc21, which activity change, negative = inhibition is on record?
The activity change, negative = inhibition was 6.95% (inactive).

With CCOC(=O)Cn1nc(-c2ccccc2)c2ccccc21 as the compound, how does the activity change, negative = inhibition read?
Its activity change, negative = inhibition is -1.88% (inactive).

Which activity change, negative = inhibition does the source give for CC(C)(C)OC(=O)Cn1nc(-c2ccccc2)c2ccccc21 here?
The activity change, negative = inhibition was 14.2% (inactive).

Tested on: C. albicans CaCi-8 + fluconazole, Alamar Blue growth, 48 h
Experiment: as above
Conditions: not given
Method in brief: as §1

Which AC50 does the source give for COC(=O)Cn1nc(-c2ccccc2C)c2ccccc21 here?
The AC50 was 6.96 µM.

With COC(=O)Cn1nc(-c2ccc(F)cc2)c2ccccc21 as the compound, how does the AC50 read?
The AC50 was 8.21 µM.

With COC(=O)Cn1nc(-c2ccccc2)c2ccc(F)cc21 as the compound, how does the AC50 read?
Its AC50 is 8.34 µM.

For COC(=O)Cn1nc(-c2ccccc2)c2ccc(Cl)cc21, which AC50 is on record?
Its AC50 is 8.57 µM.

Which AC50 does the source give for COC(=O)Cn1nc(-c2ccccc2)c2cc(F)ccc21 here?
The AC50 was 6.98 µM.

Which AC50 does the source give for COC(=O)[C@@H](C)n1nc(-c2ccccc2)c2ccccc21 (racemic) here?
Its AC50 is 15.9 µM.

With COC(=O)Cn1nc(-c2ccccc2)c2ccccc21 as the compound, how does the AC50 read?
The AC50 was 2.18 µM.

Which AC50 does the source give for COC(=O)Cn1nc(-c2ccccc2OC)c2ccccc21 here?
Its AC50 is 10.2 µM.

Which AC50 does the source give for COC(=O)Cn1nc(-c2cccc(C)c2)c2ccccc21 here?
The AC50 was 1.34 µM.

For COC(=O)Cn1nc(-c2ccccc2)c2ccc(OC)cc21, which AC50 is on record?
Its AC50 is 12.7 µM.

With COC(=O)Cn1nc(-c2ccccc2)c2cc(C)ccc21 as the compound, how does the AC50 read?
Its AC50 is 5.33 µM.

With COC(=O)Cn1nc(-c2ccc(OC)cc2)c2ccccc21 as the compound, how does the AC50 read?
Its AC50 is 8.3 µM.

Which AC50 does the source give for COC(=O)Cn1nc(-c2ccccc2)c2cc(OC)ccc21 here?
The AC50 was 18.6 µM.

Which AC50 does the source give for O=C(Cn1c2ccccc2c2nc3n(c(=O)c21)CCS3)N1CCCC1 here?
The AC50 was 1.65 µM and 3.48 µM.

For COC(=O)Cn1nc(-c2cccc(F)c2)c2ccccc21, which AC50 is on record?
Its AC50 is 2.14 µM.

Which AC50 does the source give for COC(=O)Cn1c2ccccc2c2nc3n(c(=O)c21)CCS3 here?
The AC50 was 8.51 µM.

With COC(=O)Cn1nc(-c2cccc(OC)c2)c2ccccc21 as the compound, how does the AC50 read?
Its AC50 is 1.2 µM.

With COC(=O)Cn1nc(-c2ccccc2)c2ccc(C)cc21 as the compound, how does the AC50 read?
Its AC50 is 7.29 µM.
